The values below come from PMC6331712 (ChemistryOpen, 2019).

The target of series [1] is KV7.2/KV7.3 channel (Homo sapiens, UniProt O43525+O43526). Type of series: cell-based. The note with it: for Emax: HEK293; for KV7.2/KV7.3 channel opening activity (in words): thallium flux assay, compared with 1.
In series [2] the test system is TAMH cells. As to the kind of experiment: MTT cell viability assay, TAMH cells. In kind it is cell-based, mouse. The note with it: for LD50 / LD25: TAMH cells, MTT; for LD50: 24 h exposure; for LD25: 48 h exposure; for Tox./Act. (toxicity/activity ratio, safety index): average LD25 (48 h, TAMH) divided by average EC50 (KV7.2/3). In a few lines:
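MTT viability read-out in TAMH (transgenic mouse hepatocyte) and HEP-G2 (human hepatoma) cell lines. LD50 was taken after 24 h of exposure. […] LD50 values are means with standard deviations of 4–5 independent determinations. The ratio uses the mean EC50 from a thallium-flux KV7.2/3 assay (30 min exposure, four-parameter logistic fit).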

Series [3] in a line: Anodic peak potential by cyclic voltammetry. In kind it is physicochemical. The note with it: 1.0 mM compound in 100 mM TRIS‐buffer (pH 7.4).
The nature of series [4]: LogD7.4 determination from HPLC retention times with calibration curve. The note with it: pH 7.4; for logD 7.4: from HPLC retention factor and calibration curve. In kind it is physicochemical.
Series [5] deals with HEP‐G2 cells. As to the kind of experiment: MTT cell viability assay, HEP-G2 cells. The note with it: for LD50 / LD25: HEP‐G2 cells, MTT; for LD50: 24 h exposure; for LD25: 48 h exposure; for Tox./Act. (toxicity/activity ratio, safety index): average LD25 (48 h, HEP‐G2) divided by average EC50 (KV7.2/3). In kind it is cell-based, human.

Molecules are shown by their SMILES. Where “and” joins values, the source holds several entries; their conditions need not be identical. Equal entries are not always repeated.

KV7.2/KV7.3 channel, sequence (O43525 whole entry): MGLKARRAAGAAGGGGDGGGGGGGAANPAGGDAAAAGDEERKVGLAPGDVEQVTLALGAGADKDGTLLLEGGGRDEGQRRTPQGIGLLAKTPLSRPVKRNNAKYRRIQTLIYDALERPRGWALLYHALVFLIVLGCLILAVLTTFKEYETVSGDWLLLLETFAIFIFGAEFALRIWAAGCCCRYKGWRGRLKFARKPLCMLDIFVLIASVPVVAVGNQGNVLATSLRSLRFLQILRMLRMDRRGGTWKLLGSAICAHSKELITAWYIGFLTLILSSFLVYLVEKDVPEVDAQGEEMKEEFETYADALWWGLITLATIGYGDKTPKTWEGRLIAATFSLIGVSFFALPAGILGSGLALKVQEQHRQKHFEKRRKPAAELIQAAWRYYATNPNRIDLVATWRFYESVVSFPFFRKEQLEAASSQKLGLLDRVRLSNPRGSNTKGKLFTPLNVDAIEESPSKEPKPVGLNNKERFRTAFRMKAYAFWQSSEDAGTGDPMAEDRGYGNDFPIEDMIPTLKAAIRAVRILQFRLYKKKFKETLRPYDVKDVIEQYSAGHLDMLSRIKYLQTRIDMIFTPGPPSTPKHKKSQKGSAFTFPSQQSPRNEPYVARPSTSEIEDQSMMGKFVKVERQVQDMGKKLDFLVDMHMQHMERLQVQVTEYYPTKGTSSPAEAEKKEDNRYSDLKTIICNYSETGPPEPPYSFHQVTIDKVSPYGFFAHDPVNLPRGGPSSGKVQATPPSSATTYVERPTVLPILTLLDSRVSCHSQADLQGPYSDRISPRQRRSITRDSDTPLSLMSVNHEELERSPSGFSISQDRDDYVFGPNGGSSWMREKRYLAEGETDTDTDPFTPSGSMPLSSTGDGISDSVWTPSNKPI
KV7.2/KV7.3 channel, sequence (O43526 whole entry): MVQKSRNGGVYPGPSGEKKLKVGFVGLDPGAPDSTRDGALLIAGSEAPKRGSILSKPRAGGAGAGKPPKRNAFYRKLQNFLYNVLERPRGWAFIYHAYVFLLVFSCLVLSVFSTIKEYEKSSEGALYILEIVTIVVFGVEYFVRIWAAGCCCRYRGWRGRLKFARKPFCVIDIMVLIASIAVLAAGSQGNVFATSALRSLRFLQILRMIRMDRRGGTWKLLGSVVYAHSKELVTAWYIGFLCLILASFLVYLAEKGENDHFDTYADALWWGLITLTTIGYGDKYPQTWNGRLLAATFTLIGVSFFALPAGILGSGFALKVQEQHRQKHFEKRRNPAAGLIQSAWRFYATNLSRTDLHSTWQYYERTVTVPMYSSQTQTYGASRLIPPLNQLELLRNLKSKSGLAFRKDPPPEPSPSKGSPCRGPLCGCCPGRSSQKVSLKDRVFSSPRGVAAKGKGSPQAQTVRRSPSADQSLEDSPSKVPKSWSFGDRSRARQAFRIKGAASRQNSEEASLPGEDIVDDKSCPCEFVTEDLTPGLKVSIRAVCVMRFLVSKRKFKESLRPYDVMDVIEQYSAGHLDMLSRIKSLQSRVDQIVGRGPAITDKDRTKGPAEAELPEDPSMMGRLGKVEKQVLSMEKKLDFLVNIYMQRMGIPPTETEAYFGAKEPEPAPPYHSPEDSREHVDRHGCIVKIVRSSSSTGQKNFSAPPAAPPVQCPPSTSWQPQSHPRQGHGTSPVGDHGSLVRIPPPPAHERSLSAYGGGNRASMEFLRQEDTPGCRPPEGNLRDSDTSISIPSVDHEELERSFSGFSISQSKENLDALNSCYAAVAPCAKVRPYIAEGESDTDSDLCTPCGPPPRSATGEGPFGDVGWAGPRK

`Nc1nc(SCc2ccc(F)cc2)ccc1NC(=O)c1ccc(F)c(F)c1` [9 a, N-{2-A mino-6-[(4-fluorobenzyl)thio]pyridin-3-yl}-3,4-difluorobenzamide]: in series [1], the EC50 was 260 ± 82 nM, the Emax stood at 100 ± 23% and the “KV7.2/KV7.3 channel opening activity (in words)” value is on record as “as active as the marketed drug 1”. Further, in series [2], the LD50 is greater than 30 µM; the LD25 is 13 ± 04 µM; the “Tox./Act. (toxicity/activity ratio, safety index)” value stood at 50. Further, the “Anodic peak potential E pa” value in series [3] came out at 442 mV. In addition, the chromatographic logD in series [4] amounted to 3.9. Besides, in series [5], the LD50 came out at 8 ± 3 µM; the LD25 stood at 4 ± 1 µM; the “Tox./Act. (toxicity/activity ratio, safety index)” value is 15.
Regarding `CCOC(=O)Nc1ccc(SCc2ccc(-c3ccccc3)cc2)nc1N` [9 b, Ethyl-{6-[(1,1'-biphenyl-4-yl)methylthio]-2-aminopyridin-3-yl}carbamate], in series [1], the concentration for a half-maximal effect (EC50) was 253 ± 42 nM, the Emax came to 69 ± 9% and the “KV7.2/KV7.3 channel opening activity (in words)” value is “as active as the marketed drug 1”. For the same compound, in series [2], the LD50 was greater than 63 µM; the LD25 amounted to 14 ± 13 µM; the “Tox./Act. (toxicity/activity ratio, safety index)” value is on record as 55. Moreover, in series [3], the “Anodic peak potential E pa” value amounted to 452 mV. In series [4], this compound came in with a chromatographic logD of 4.34. Further, the LD50 in series [5] is greater than 250 µM.
In the case of `CCOC(=O)Nc1ccc(SCc2cc(OC)cc(OC)c2)nc1N` [9 c, Ethyl-{2-amino-6-[(3 ,5-dimethoxybenzylthio)pyridin-3-yl]}carbamate], the LD50 in series [2] is greater than 250 µM; in series [5], 134 ± 22 µM. For the same compound, in series [3], the “Anodic peak potential E pa” value is 450 mV. Besides, in series [4], the “logD 7.4” value worked out at 3.61.
For `CCOC(=O)Nc1ccc(SCc2ccccn2)nc1N` [9 d, Ethyl-{2-amino-6-[(pyridin-2-ylmethylthio)pyridin-3-yl]}carbamate] the same measures were greater than 1000 µM, 831 ± 149 µM, 499 mV and 2.62.
For `CCOC(=O)Nc1ccc(SC(=O)c2ccc(F)cc2)nc1N` [9 e, S-{6-Amino-5-[(ethoxycarbonyl)amino]pyridin-2-yl} 4-fluorobenzothioate], in series [1], the half-maximal effective concentration (EC50) was greater than 10000 nM and the “KV7.2/KV7.3 channel opening activity (in words)” value was “inactive in the tested concentration range”. The same compound gave an LD50 in series [2] greater than 125 µM. The “Anodic peak potential E pa” value in series [3] came out at 573 mV. The same compound yielded a chromatographic logD in series [4] of 3. The compound also registered an LD50 in series [5] greater than 250 µM.
For the compound `CCOC(=O)Nc1ccc(SCCN2CCCCC2)nc1N` [9 f], the LD50 in series [2] and in series [5] was greater than 500 µM in each case. Also, the “Anodic peak potential E pa” value in series [3] was found to be 573 mV. The “logD 7.4” value in series [4] was 2.04.
`CNc1nc(SCc2ccccc2)ccc1NC(=O)Cc1cc(F)cc(F)c1` [9 g, N‐[6‐(Benzylthio)‐2‐(methylamino)pyridin‐3‐yl]‐2‐(3,5‐difluorophenyl)acetamide]: in series [1], it took 15 ± 2 nM to reach a half-maximal effect (EC50); the Emax came out at 147 ± 9%; the “KV7.2/KV7.3 channel opening activity (in words)” value is “markedly more potent and effective”. Moreover, in series [2], the LD50 was greater than 7.5 µM; the LD25 is 6 ± 3 µM and 6 ± 03 µM; the “Tox./Act. (toxicity/activity ratio, safety index)” value amounted to 400. In addition, the “Anodic peak potential E pa” value in series [3] was determined as 631 mV. In series [4], the chromatographic logD was 4.27. Moreover, in series [5], the LD50 is greater than 10 µM; the LD25 amounted to 4 ± 4 µM; the “Tox./Act. (toxicity/activity ratio, safety index)” value was 267.
In series [1], `CCOC(=O)Nc1ccc(SCc2ccc(F)cc2)nc1C` [9 h, E t hyl [6-(4-fluorobenzylthio)-2-methylpyridin-3-yl]carbamate] came in with an EC50 of 269 ± 31 nM and an Emax of 129 ± 3%. In addition, in series [2], the LD50 was greater than 10 µM and the LD25 was greater than 10 µM. Also, the “Anodic peak potential E pa” value in series [3] stood at 855 mV. Besides, the chromatographic logD in series [4] came out at 3.85. Further, in series [5], the LD50 was greater than 30 µM; the LD25 was 25 ± 16 µM; the “Tox./Act. (toxicity/activity ratio, safety index)” value was 93.
On to `Nc1nc([S+]([O-])Cc2ccc(F)cc2)ccc1NC(=O)c1ccc(F)c(F)c1` (centres unmarked) [10 a, N-[2-Amino-6-(4-fluorobenzylsulfinyl)pyridin-3-yl]-3 ,4-difluorobenzamide], for which, in series [1], the 50% effective concentration (EC50) is greater than 10000 nM. For the same compound, the values for the LD50 in series [2] and in series [5] were greater than 100 µM and greater than 125 µM, respectively. The “Anodic peak potential E pa” value in series [3] amounted to 628 mV. Also, in series [4], the chromatographic logD was determined as 3.24.
For `CCOC(=O)Nc1ccc([S+]([O-])Cc2ccc(-c3ccccc3)cc2)nc1N` (centres unmarked) [10 b, E t hyl {6-[(1,1'-biphenyl-4-yl)methylsulfinyl]-2-aminopyridin-3-yl}carbamate] the same measures were greater than 10000 nM, greater than 63 µM, greater than 63 µM, 654 mV and 3.72.
Consider `CCOC(=O)Nc1ccc([S+]([O-])Cc2ccc(F)cc2)nc1C` (centres unmarked) [10 d], for which the concentration giving a half-maximal response (EC50) in series [1] was greater than 10000 nM. The LD50 in series [2] and in series [5] was greater than 500 µM each time. The “Anodic peak potential E pa” value in series [3] was “n.o.^[g]”. Also, the chromatographic logD in series [4] was 3.02.
In series [1], `CCOC(=O)Nc1ccc(NCc2ccc(F)cc2)nc1N` [Compound 1, Flupirtine, reference compound] displayed a half-maximal effective concentration (EC50) of 918 ± 99 nM and an Emax of 100%. Besides, in series [2], the LD50 was determined as 487 ± 51 µM; the LD25 came out at 103 ± 47 µM; the “Tox./Act. (toxicity/activity ratio, safety index)” value was 112. Moreover, the “Anodic peak potential E pa” value in series [3] stood at 350 mV. Moreover, the chromatographic logD in series [4] stood at 2.96. Further, in series [5], the LD50 came out at 547 ± 111 µM; the LD25 is 74 ± 40 µM; the “Tox./Act. (toxicity/activity ratio, safety index)” value is 81.
